The text below walks through data of paper PMC6796967 (Journal of Medicinal Chemistry, 2018).

Molecules are shown by their SMILES. Residues, ends and D or L forms follow the SMILES beside them.

For the data set, the system named is human primary fibroblasts. As to the kind of experiment: WST-1 cell viability assay in fibroblasts. The class given is cell-based. The conditions noted are these: 0.1–20 μM, 24 h treatment; highest concentration. Put shortly: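 Primary human fibroblasts (GM04390) grown in high-glucose DMEM with 10% heat-inactivated FBS and antibiotics at 3% O2, 5% CO2, 37 °C. Seeded at 100 000 cells/mL, switched to Optimem after 24 h, then given 0.1–20 μM test compound or DMSO at 48 h. After about 24 h, incubated 4 h with 10% WST-1 reagent; absorbance read at 450 nm.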

As to `C[C@H](NC(=O)[C@H](Cc1ccc(O)cc1)NC(=O)[C@H](Cc1ccc(O)cc1)NC(=O)[C@@H]1CCCN1C(=O)[C@@H]1CCCN1C(=O)[C@@H]1CCCN1C(=O)[C@@H]1CCCN1C(=O)[C@H](CCCNC(=N)N)NC(=O)[C@H](CCCNC(=N)N)NC(=O)[C@@H](N)CCCNC(=N)N)C(=O)O` [Compound 2, RRR-PPPP-YYA-OH] (H-RRRPPPPYYA-OH), the “cytotoxic effects (cell viability, WST-1)” value is listed as “did not exert any cytotoxic effects”.
